For 14 compounds, IC50, inhibition and Activity results are on record in ChEMBL document CHEMBL4732131, “Design, synthesis and evaluation of novel thienopyrimidine-based agents bearing diaryl urea functionality as potential inhibitors of angiogenesis” (Eur J Med Chem, 2021).

Assay [1] deals with HUVEC. Description: Antiproliferative activity against HUVEC incubated for 48 hrs by MTT assay. It is filed as functional, cell-based. The settings on record: Homo sapiens. The method, boiled down:
(§1)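 8000 cells per well in complete medium, settled overnight at 37 °C under 5% CO2. Compounds were added from DMSO over a range of concentrations and incubated 48 h at 37 °C. MTT (5% solution) was added for 4 h and absorbance read at 570 nm. IC50 was taken from survival-versus-concentration curves. Negative control was 0.1% DMSO.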

The next assay relates to T47D. In words: Antiproliferative activity against human T47D cells incubated for 48 hrs by MTT assay. It counts as functional, cell-based. The essentials: as §1
In assay [2] the test system is PC-3. Description: Antiproliferative activity against human PC-3 cells incubated for 48 hrs by MTT assay. It is filed as functional, cell-based. The conditions noted are these: PC-3, 48 h. The essentials:
as §1
On the technique in general: Formazan colour is commonly taken as a measure of viable cells.

Another assay concerns HepG2. In words: Antiproliferative activity against human HepG2 cells incubated for 48 hrs by MTT assay. It is filed as functional, cell-based. The settings on record: HepG2, 48 h. The essentials: as §1
Assay [3] deals with Chorioallantoic membrane. In words: Vascular disruptive effect in chicken fertilized egg chorioallantoic membrane assessed as reduced length of blood vessels by CAM assay. The conditions noted are these: Gallus gallus. It counts as functional, tissue-based.
Assay [4] has as its system Chorioallantoic membrane. Description: Vascular disruptive effect in chicken fertilized egg chorioallantoic membrane assessed as decrease in number of capillary blood vessels by CAM assay relative to control. It counts as functional, tissue-based. Also noted: concentration or dose not given beside the values. The settings on record: Gallus gallus, dose or concentration not given here.

The subject of assay [5] is PC-3. Description: Induction of apoptosis in human PC-3 cells assessed as late apoptotic cells at IC50 measured after 48 hrs by Annexin V-FITC/propidium iodide staining based flow cytometry (reference value: 5.16%). It counts as functional. On the technique in general: A flow cytometer gives signals particle by particle.
The subject of assay [6] is PC-3. Description: Induction of cell cycle arrest in human PC3 cells assessed as accumulation at G1 phase at IC50 after 48 hrs by flow cytometry (reference value: 44.11%). It is filed as functional.
In assay [7] the test system is PC-3. Description: Induction of cell cycle arrest in human PC-3 cells assessed as number of cells at SubG1 phase at IC50 after 48 hrs by flow cytometry. It is filed as functional.
In assay [8] the test system is PC-3. In words: Induction of cell cycle arrest in human PC-3 cells assessed as number of cells at S phase at IC50 after 48 hrs by flow cytometry (reference value: 44.12%). It is filed as functional.
Assay [9] concerns PC-3. Description: Induction of apoptosis in human PC-3 cells assessed as viable cells at IC50 measured after 48 hrs by Annexin V-FITC/propidium iodide staining based flow cytometry (reference value: 81.4%). It counts as functional.
Assay [10] has as its system PC-3. In words: Induction of apoptosis in human PC-3 cells assessed as necrotic cells at IC50 measured after 48 hrs by Annexin V-FITC/propidium iodide staining based flow cytometry (reference value: 7.74%). It counts as functional.
For assay [11], the system named is PC-3. Description: Induction of apoptosis in human PC-3 cells assessed as early apoptotic cells at IC50 measured after 48 hrs by Annexin V-FITC/propidium iodide staining based flow cytometry (reference value: 4.7%). It counts as functional.
For assay [12], the system named is HUVEC. In words: Induction of cell cycle arrest in HUVEC assessed as number of cells at G1 phase at IC50 after 48 hrs by flow cytometry (reference value: 40.93%). It is filed as functional, Homo sapiens. The method, boiled down: (§2)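 Cells were PI-stained and analysed by flow cytometry, with the phase fractions (subG1, G1, S, G2/M) taken from DNA content.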
Assay [13] has as its system PC-3. In words: Down-regulation of VEGFR2 phosphorylation in human PC-3 cells at 48 hrs by Western blot analysis. It is filed as functional, cell-based. The settings on record: dose 2.4-5.4 µM. The method, boiled down: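 PC3 cells treated for 48 h at 2.4, 3.6 and 5.4 µM. Lysates run on 12% SDS-PAGE and transferred to nitrocellulose. Membranes probed overnight at 4 °C (12 h) for VEGFR-2 and p-VEGFR-2, with beta-actin as loading control. Detection by ECL.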

In assay [14] the test system is HUVEC. In words: Induction of apoptosis in HUVEC assessed as necrotic cells at IC50 measured after 48 hrs by Annexin V-FITC/propidium iodide staining based flow cytometry (reference value: 0.891%). It is filed as functional, Homo sapiens.
Assay [15] relates to PC-3. Description: Induction of cell cycle arrest in human PC-3 cells assessed as number of cells at G2 phase at IC50 after 48 hrs by flow cytometry (reference value: 15.97%). It counts as functional.
Assay [16] concerns HUVEC. In words: Induction of cell cycle arrest in HUVEC assessed as number of cells at S phase at IC50 after 48 hrs by flow cytometry (reference value: 41.49%). It counts as functional, Homo sapiens. The essentials:
as §2

Assay [17] relates to PC-3. Description: Down-regulation of VEGFR2 phosphorylation in human PC-3 cells by Western blot analysis. It is filed as functional, cell-based. The conditions noted are these: time 24-72 hrs, TDE = time-dependent effect. For orientation: Immunoblotting shows a protein as a band on a membrane.
Assay [18] relates to HUVEC. In words: Induction of apoptosis in HUVEC assessed as late apoptotic cells at IC50 measured after 48 hrs by Annexin V-FITC/propidium iodide staining based flow cytometry (reference value: 7.23%). It is filed as functional, Homo sapiens.
Assay [19] concerns HUVEC. In words: Induction of apoptosis in HUVEC assessed as early apoptotic cells at IC50 measured after 48 hrs by Annexin V-FITC/propidium iodide staining based flow cytometry (reference value: 4.51%). It is filed as functional, Homo sapiens.
Assay [20] has as its system HUVEC. Description: Induction of cell cycle arrest in HUVEC assessed as number of cells at G2 phase at IC50 after 48 hrs by flow cytometry (reference value: 6.25%). It is filed as functional, Homo sapiens. The essentials: as §2
The nature of assay [21]: Cytotoxicity against human Hu02 cells incubated for 48 hrs by MTT assay. The conditions noted are these: Hu02, 48 h. It counts as cell-based. The essentials: as §1
The subject of assay [22] is HUVEC. Description: Induction of apoptosis in HUVEC assessed as viable cells at IC50 measured after 48 hrs by Annexin V-FITC/propidium iodide staining based flow cytometry (reference value: 87.4%). It counts as functional, Homo sapiens.

The structures appear in SMILES notation. Active and inactive are the calls of the source. The rule behind the calls is not given here.

In general, IC50 refers to the concentration at which inhibition is half-maximal. Regarding `O=C(Nc1cccc(C(F)(F)F)c1)Nc1nnc(Sc2ncnc3scc(-c4ccncc4)c23)s1`, the IC50 was 22.4 µM in the assay with HUVEC [1], 45.1 µM in the assay on T47D, 11.5 µM in the assay with PC-3 [2] and 15.3 µM with HepG2.

The term inhibition denotes how much of the control response was suppressed. For the compound `Cc1cccc(NC(=O)Nc2nnc(Sc3ncnc4scc(-c5ccncc5)c34)s2)c1`, the IC50 with HUVEC [1] came out at 12.2 µM; in the assay with T47D, 27.2 µM; with PC-3 [2], 5.2 µM; in the assay with HepG2, 20.7 µM. In addition, the inhibition entry in the assay with Chorioallantoic membrane [3] was “inactive”. Besides, the inhibition in the assay with Chorioallantoic membrane [4] stood at 29%.

Turning to `O=C(Nc1ccc(F)cc1)Nc1nnc(Sc2ncnc3scc(-c4ccncc4)c23)s1`, the Activity in the assay on PC-3 [5] stood at 23%; in the assay on PC-3 [6], 55.92%; in the assay on PC-3 [7], 9.73%; with PC-3 [8], 29.76%; in the assay with PC-3 [9], 43.3%; in the assay with PC-3 [10], 32.2%. In the assay on PC-3 [11], the Activity was determined as 1.47%. For the same compound, the IC50 with HUVEC [1] turned out to be 28.3 µM; in the assay with T47D it was 18.9 µM; with PC-3 [2], 0.97 µM; in the assay on HepG2, 31.7 µM. Moreover, in the assay with Chorioallantoic membrane [3], the inhibition entry is “inactive”. The inhibition in the assay on Chorioallantoic membrane [4] was 27%.

Regarding `O=C(Nc1ccc(Cl)c(Cl)c1)Nc1nnc(Sc2ncnc3scc(-c4ccncc4)c23)s1`, the Activity in the assay with HUVEC [12] turned out to be 48.3%; in the assay on HUVEC [14], 21%; in the assay with PC-3 [5], 37%; in the assay on PC-3 [15] it was 12.85%; with HUVEC [16] it was 49.8%; in the assay on PC-3 [6] it was 45.2%. For the same compound, the Activity in the assay with PC-3 [7] came to 4.38%; with PC-3 [8], 40.58%; with HUVEC [18], 17%; in the assay with PC-3 [9], 43.2%; with HUVEC [19], 4.65%; with PC-3 [10], 12.6%. For the same compound, the Activity was found to be 5.53% in the assay on HUVEC [20], 7.17% in the assay on PC-3 [11] and 55.2% with HUVEC [22]. Also, the inhibition result is “Dose-dependent effect” in the assay on PC-3 [13], “Tde” with PC-3 [17], 46% with Chorioallantoic membrane [3] (dose or concentration not given here) and 65% in the assay on Chorioallantoic membrane [4]. Also, the IC50 is 7.8 µM in the assay on HUVEC [1]; 14.6 µM in the assay on T47D; 3.6 µM with PC-3 [2]; 61.9 µM with HepG2; 34.3 µM in assay [21].

For `O=C(Nc1ccccc1)Nc1nnc(Sc2ncnc3scc(-c4ccncc4)c23)s1`, the IC50 in the assay with HUVEC [1] is 19.3 µM; in the assay with T47D it was 23.3 µM; in the assay on PC-3 [2], 5.7 µM; in the assay with HepG2, 19.4 µM.

Consider `COc1cccc(NC(=O)Nc2nnc(Sc3ncnc4scc(-c5ccncc5)c34)s2)c1`, for which the IC50 turned out to be 67.7 µM in the assay on HUVEC [1], 56.9 µM with T47D, 6.8 µM in the assay on PC-3 [2] and 28.4 µM in the assay with HepG2.

As for `Cc1ccc(NC(=O)Nc2nnc(Sc3ncnc4scc(-c5ccncc5)c34)s2)cc1Cl`, the IC50 in the assay on HUVEC [1] was determined as 23.2 µM; with T47D, 34.8 µM; with PC-3 [2], 4.7 µM; in the assay with HepG2, 16 µM.

`CNC(=O)c1cc(Oc2ccc(NC(=O)Nc3ccc(Cl)c(C(F)(F)F)c3)cc2)ccn1` [SORAFENIB]: the Activity in the assay with HUVEC [12] worked out at 58.69%; in the assay on HUVEC [14], 16.4%; in the assay on HUVEC [16], 27.1%; in the assay with PC-3 [6], 66.19%; in the assay on PC-3 [8] it was 22.32%; with HUVEC [18], 23.8%. The Activity in the assay with PC-3 [9] is given as 57.9%; with PC-3 [10], 23.6%; with PC-3 [11], 1.92%; with HUVEC [22], 59.9%. In addition, the IC50 with HUVEC [1] is 2.8 µM; in the assay with T47D, 6.4 µM; in the assay with PC-3 [2], 15.5 µM; in the assay on HepG2, 29.6 µM; in assay [21] it was 40 µM.

For the compound `COc1ccc(NC(=O)Nc2nnc(Sc3ncnc4scc(-c5ccncc5)c34)s2)cc1`, the IC50 with HUVEC [1] was 16.9 µM; in the assay on T47D, greater than 100 µM; in the assay with PC-3 [2] it was 9.9 µM; in the assay with HepG2 it was 14.6 µM.

Consider `O=C(Nc1ccc(Cl)cc1)Nc1nnc(Sc2ncnc3scc(-c4ccncc4)c23)s1`, for which the IC50 amounted to 11.6 µM in the assay with HUVEC [1], 23.3 µM in the assay on T47D, 7.7 µM with PC-3 [2] and 28.9 µM in the assay on HepG2. In addition, the inhibition entry in the assay with Chorioallantoic membrane [3] is “inactive”. Also, the inhibition with Chorioallantoic membrane [4] came out at 21%.

Take `O=C(Nc1cccc(F)c1)Nc1nnc(Sc2ncnc3scc(-c4ccncc4)c23)s1`: the IC50 is 13.7 µM in the assay with HUVEC [1], 16.7 µM in the assay with T47D, 6.6 µM in the assay with PC-3 [2] and 64.1 µM in the assay with HepG2. Moreover, the inhibition result in the assay on Chorioallantoic membrane [3] is “inactive”. Moreover, the inhibition in the assay on Chorioallantoic membrane [4] came out at 35%.

For the compound `O=C(Nc1ccc(Cl)c(C(F)(F)F)c1)Nc1nnc(Sc2ncnc3scc(-c4ccncc4)c23)s1`, the IC50 is 18.4 µM with HUVEC [1], 28 µM in the assay on T47D, 12.1 µM in the assay with PC-3 [2] and 45.3 µM in the assay with HepG2.

For `Cc1ccc(NC(=O)Nc2nnc(Sc3ncnc4scc(-c5ccncc5)c34)s2)cc1`, the IC50 with HUVEC [1] is 19.3 µM; in the assay on T47D it was 17.8 µM; in the assay on PC-3 [2], 2.1 µM; in the assay on HepG2, 52 µM.

For the compound `O=C(Nc1cccc(Cl)c1)Nc1nnc(Sc2ncnc3scc(-c4ccncc4)c23)s1`, the IC50 in the assay with HUVEC [1] came to 21 µM; in the assay with T47D, 43.9 µM; in the assay with PC-3 [2], 8 µM; in the assay with HepG2, 22.9 µM.
